Measurements reported in ChEMBL document CHEMBL4145448, “Broad activity of diphenyleneiodonium analogues against Mycobacterium tuberculosis, malaria parasites and bacterial pathogens” (Eur J Med Chem, 2018).
Converted amounts (≈) assume the structure as drawn.

Key:
[1] = Cytotoxicity against human HepG2 cells after 24 hrs in presence of 10% FBS by resazurin dye based assay; type: cell-based
Method in brief: (§1)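 HepG2 cells seeded at 4000/well in DMEM with 10% FBS and allowed to attach for 24 h at 37 °C, 5% CO2. Compounds added from 300 to 0.14 µM in 3-fold steps and incubated 24 h. 10 µM resazurin added for 2 h, fluorescence read at ex/em 560/590. Percent viability computed relative to untreated and negative controls, duplicate wells.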

[2] = test system: Mycobacterium tuberculosis; assay: Antimycobacterial activity against Mycobacterium tuberculosis H37Rv ATCC 25618 after 7 days by resazurin dye based assay; type: functional; settings: H37Rv ATCC 25618, 168 h
Method in brief: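 H37Rv grown at 37 °C in 7H9 with 10% ADC, 0.5% glycerol and 0.02% tyloxapol. Compounds serially diluted in water, 0 to 10 µM, in triplicate. Culture adjusted to OD600 0.001 and incubated 7 days at 37 °C. Resazurin (0.05% w/v) added for 4-24 h and fluorescence read at 590 nm. MIC is the lowest concentration giving complete growth inhibition versus untreated. Rifampicin served as control.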

[3] = Selectivity index, ratio of CC50 for human HepG2 cells in presence of 1% FBS to MIC for Mycobacterium tuberculosis H37Rv ATCC 25618; type: toxicity; settings: read-out: Selectivity Index
[4] = Selectivity index, ratio of CC50 for human HepG2 cells in presence of 10% FBS to MIC for Mycobacterium tuberculosis H37Rv ATCC 25618; type: toxicity; settings: read-out: Selectivity Index
[5] = test system: Plasmodium falciparum; assay: Growth inhibition of CQ-sensitive GFP-fused Plasmodium falciparum D10 after 90 hrs by ethidium bromide staining based flow cytometry; type: functional, organism-based; settings: D10, 90 h
Method in brief: (§2)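 Parasites cultured in human O+ erythrocytes in RPMI-HEPES pH 7.4 with hypoxanthine, NaHCO3, gentamicin and 0.5% Albumax II under 1% O2/4% CO2 at 37 °C. Synchronised to rings with heparin plus sorbitol. Set up at 1% parasitaemia and 1% haematocrit with 10x compound added. Cultured 90 h to next-cycle trophozoites. Stained with 10 µg/mL ethidium bromide for 1 h, washed, parasitaemia counted by flow cytometry with GFP gating.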

[6] = Cytotoxicity against human HepG2 cells after 24 hrs in presence of 1% FBS by resazurin dye based assay; type: cell-based
Method in brief: as §1, with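 “1%” for “10%”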

[7] = Selectivity index, ratio of CC50 for human HepG2 cells in presence of 1% FBS to IC50 for CQ-sensitive GFP-fused Plasmodium falciparum D10; type: toxicity; settings: read-out: Ratio IC50
[8] = Selectivity index, ratio of CC50 for human HepG2 cells in presence of 10% FBS to IC50 for CQ-sensitive GFP-fused Plasmodium falciparum D10; type: toxicity; settings: read-out: Ratio IC50
[9] = test system: Plasmodium falciparum; assay: Growth inhibition of […] GFP-fused Plasmodium falciparum D10 after 90 hrs by ethidium bromide staining based flow cytometry; type: functional, organism-based; settings: D10, 90 h; method in brief: as §2
[10] = Selectivity index, ratio of CC50 for human HepG2 cells in presence of 1% FBS to IC50 for drug-resistant GFP-fused Plasmodium falciparum D10; type: toxicity; settings: read-out: Ratio IC50
[11] = Selectivity index, ratio of CC50 for human HepG2 cells in presence of 10% FBS to IC50 for drug-resistant GFP-fused Plasmodium falciparum D10; type: toxicity; settings: read-out: Ratio IC50

SMILES	CC50 at 24 h [1] [nM]	MIC [2] [µM]	selectivity ratio [3]	selectivity ratio [4]	IC50 [5] [nM]	CC50 at 24 h [6] [nM]	selectivity ratio [7]	selectivity ratio [8]	IC50 [9] [nM]	selectivity ratio [10]	selectivity ratio [11]
Fc1ccc(Cl)c2c1[I+]c1ccccc1-2	2720	0.27	3.4	10	> 1000	930	–	–	–	–	–
Cc1cccc2c1-c1cccc(Cl)c1[I+]2	486	0.27	0.22	1.8	110	60.1	0.63	5.1	–	–	–
FC(F)(F)Oc1cccc2c1-c1ccccc1[I+]2	251	0.25	0.21	0.99	130	50.3	0.39	1.9	–	–	–
COc1ccc(Cl)c2c1[I+]c1ccccc1-2	224	0.51	0.31	0.44	130	150	1.2	1.75	–	–	–
Fc1cccc2c1-c1c(Cl)cccc1[I+]2	833	1	0.38	0.8	> 1000	392	–	< 0.83	–	–	–
Clc1ccc(Cl)c2c1[I+]c1ccccc1-2	1850	0.5	1.8	3.7	> 1000	894	–	–	–	–	–
FC(F)(F)c1cccc2c1-c1ccccc1[I+]2	94.7	0.26	0.09	0.36	130	23.6	0.18	0.72	140	0.18	0.7
Fc1cccc2c1-c1c(F)cccc1[I+]2	161	0.28	0.32	0.58	840	88.6	0.11	0.19	–	–	–
Fc1cccc2c1-c1cccc(Cl)c1[I+]2	386	0.27	0.19	1.4	190	52.4	0.28	2.1	–	–	–
Cc1ccc(Cl)c2c1[I+]c1ccccc1-2	349	0.13	0.74	2.8	110	93	0.82	3.1	–	–	–
Clc1cccc2c1[I+]c1cccc(Cl)c1-2	544	0.26	0.32	2.1	360	84.6	0.23	1.5	–	–	–
CO[C@H]1/C=C/O[C@@]2(C)Oc3c(C)c(O)c4c(O)c(c(/C=N/N5CCN(C)CC5)c(O)c4c3C2=O)NC(=O)/C(C)=C\C=C\[C@H](C)[C@H](O)[C@@H](C)[C@@H](O)[C@@H](C)[C@H](OC(C)=O)[C@@H]1C [RIFAMPIN]	–	0.3 to 0.61 (≈ 0.247 to 0.502 µg/mL)	–	–	–	–	–	–	–	–	–
